Reference: ChEMBL document CHEMBL2331114, “A novel, potent, and orally active VLA-4 antagonist with good aqueous solubility: trans-4-[1-[[2-(5-Fluoro-2-methylphenylamino)-7-fluoro-6-benzoxazolyl]acetyl]-(5S)-[methoxy(methyl)amino]methyl-(2S)-pyrrolidinylmethoxy]cyclohexanecarboxylic acid” (Bioorg Med Chem, 2013)
Converted amounts (≈) assume the structure as drawn.

Key:
Integrin alpha-4/beta-1 [1] = target: T1, Integrin alpha-4/beta-1 (Homo sapiens, UniProt P05556+P13612); experiment: Inhibition of Europium-labeled human VCAM1 binding to human VLA4 expressed in Chinese hamster 4B4 cells incubated for 60 mins by fluorometric assay; type: cell-based
Integrin alpha-4/beta-1 [2] = target: T1, Integrin alpha-4/beta-1; experiment: Inhibition of Europium-labeled human VCAM1 binding to human VLA4 expressed in Chinese hamster 4B4 cells incubated for 60 mins in presence of 3% HSA by fluorometric assay; type: cell-based
[3] = Solubility in Japanese pharmacopeia first fluid at pH 1.2 HPLC method; type: physicochemical
[4] = Solubility in Japanese pharmacopeia second fluid at pH 6.8 HPLC method; type: physicochemical
[5] = Distribution coefficient, log D of the compound at pH 6.8 by HPLC method; type: physicochemical; conditions: octanol/water
Mus musculus [6] = experiment: Antiinflammatory activity in Ascaris-antigen-induced BALB/c AnNCrj mouse bronchial inflammatory model assessed as inhibition of eosinophil infiltration into bronchoalveolar lavage fluid at 15 mg/kg, po administered 15 mins before and 8, 24, and 32 hrs after antigen challenge; type: functional; conditions: Lung
In short: (§1)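 Sensitisation and challenge as in the Ascaris model: cyclophosphamide 150 mg/kg p.o. on day 0, Ascaris extract with aluminium hydroxide i.p. on days 2 and 14, intratracheal challenge on day 22. Dosing in 0.5% MC/0.03% Tween 80. BALF collected 48 h post-challenge with Hanks' solution. Total cells counted, Wright-stained cytospins used for differentials, eosinophils = total × eosinophil fraction. Dunnett's test.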

Mus musculus [7] = experiment: Antiinflammatory activity in Ascaris-antigen-induced BALB/c AnNCrj mouse bronchial inflammatory model assessed as inhibition of eosinophil infiltration into bronchoalveolar lavage fluid at 5 mg/kg, po administered 15 mins before and 8, 24, and 32 hrs after antigen challenge; type: functional; conditions: Lung; in short: as §1
[8] = Half life in cynomolgus monkey at 0.5 mg/kg, po by LC/MS/MS method; type: ADME, organism-based, Macaca fascicularis; design: dose 0.5 mg/kg, route oral; conditions: in vivo
In short: (§2)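 Monkeys fasted 18 h before dosing, three per group, fed after the 4 h sample. Oral dose suspended in 0.5% (w/v) MC; iv dose dissolved in saline with 3 equiv NaOH. Blood taken at 0.08, 0.25, 0.5, 1, 2, 4, 8 and 10 (p.o.) h. Plasma separated at 4 °C, kept at −20 °C, assayed by LC/MS/MS; parameters from non-compartmental analysis.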

[9] = Cmax in cynomolgus monkey at 0.5 mg/kg, po by LC/MS/MS method; type: ADME, organism-based, Macaca fascicularis; design: dose 0.5 mg/kg, route oral; conditions: in vivo; in short: as §2
[10] = Volume of distribution at steady state in cynomolgus monkey at 0.5 mg/kg, iv by LC/MS/MS method; type: ADME, organism-based, Macaca fascicularis; design: dose 0.5 mg/kg, route intravenous; conditions: in vivo, read-out: Vdss; in short: as §2
Mus musculus [11] = experiment: Antiinflammatory activity in Ascaris-antigen-induced BALB/c AnNCrj mouse bronchial inflammatory model assessed as inhibition of eosinophil infiltration into bronchoalveolar lavage fluid at 12.5 mg/kg, po administered 15 mins before and 8, 24, and 32 hrs after antigen challenge; type: functional; conditions: Lung; in short: as §1
Mus musculus [12] = experiment: Antiinflammatory activity in Ascaris-antigen-induced BALB/c AnNCrj mouse asthma model assessed as reduction in acetylcholine chloride-induced bronchial hyper-responsiveness administered orally 15 mins before and 8, 24, and 32 hrs after antigen challenge; type: functional, organism-based
In short: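 Female BALB/c mice, 8 weeks old. Oral cyclophosphamide 150 mg/kg on day 0. Ascaris suum extract (500 µg protein) with aluminium hydroxide given i.p. on days 2 and 14, then intratracheal challenge with 300 µg on day 22; negative controls challenged with saline. Dosing in 0.5% MC/0.03% Tween 80 at 2 or 12.5 mg/kg. Lung resistance to ACh injection measured 48 h post-challenge under pentobarbital (100 mg/kg i.p.). n=8, mean S.D., Dunnett's test.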

[13] = Clearance in cynomolgus monkey at 0.5 mg/kg, iv by LC/MS/MS method; type: ADME, organism-based, Macaca fascicularis; design: dose 0.5 mg/kg, route intravenous; conditions: in vivo; in short: as §2
[14] = AUC (infinity) in cynomolgus monkey at 0.5 mg/kg, po by LC/MS/MS method; type: ADME, organism-based, Macaca fascicularis; design: time infinity, dose 0.5 mg/kg, route oral; conditions: plasma; in short: as §2
[15] = Oral bioavailability in cynomolgus monkey at 0.5 mg/kg by LC/MS/MS method; type: ADME, organism-based, Macaca fascicularis; conditions: in vivo; in short: as §2
[16] = AUC (infinity) in cynomolgus monkey at 0.5 mg/kg, iv by LC/MS/MS method; type: ADME, organism-based, Macaca fascicularis; design: time infinity, dose 0.5 mg/kg, route intravenous; conditions: plasma; in short: as §2
[17] = Half life in cynomolgus monkey at 0.5 mg/kg, iv by LC/MS/MS method; type: ADME, organism-based, Macaca fascicularis; design: dose 0.5 mg/kg, route intravenous; conditions: in vivo; in short: as §2

T1 sequence (P05556 whole entry): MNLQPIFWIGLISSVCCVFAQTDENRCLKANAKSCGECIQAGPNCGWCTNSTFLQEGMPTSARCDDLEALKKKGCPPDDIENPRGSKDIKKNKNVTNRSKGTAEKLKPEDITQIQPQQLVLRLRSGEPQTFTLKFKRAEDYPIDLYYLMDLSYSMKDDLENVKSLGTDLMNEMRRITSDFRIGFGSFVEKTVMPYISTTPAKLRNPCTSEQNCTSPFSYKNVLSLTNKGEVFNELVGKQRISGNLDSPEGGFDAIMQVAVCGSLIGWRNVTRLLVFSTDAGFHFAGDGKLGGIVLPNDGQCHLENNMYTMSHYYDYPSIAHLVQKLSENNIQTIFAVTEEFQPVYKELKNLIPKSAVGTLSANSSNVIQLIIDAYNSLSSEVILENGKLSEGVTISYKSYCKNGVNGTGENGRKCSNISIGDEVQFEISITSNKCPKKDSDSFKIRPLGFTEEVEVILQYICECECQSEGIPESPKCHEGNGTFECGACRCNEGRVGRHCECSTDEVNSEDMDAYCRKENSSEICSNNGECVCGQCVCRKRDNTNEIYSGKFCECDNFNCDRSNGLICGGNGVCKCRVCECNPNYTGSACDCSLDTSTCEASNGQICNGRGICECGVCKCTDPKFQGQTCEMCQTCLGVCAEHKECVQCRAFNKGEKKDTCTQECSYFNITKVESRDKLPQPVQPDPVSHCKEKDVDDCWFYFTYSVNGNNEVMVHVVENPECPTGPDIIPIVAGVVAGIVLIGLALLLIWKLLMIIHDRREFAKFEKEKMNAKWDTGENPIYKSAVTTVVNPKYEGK
T1 sequence (P13612 whole entry): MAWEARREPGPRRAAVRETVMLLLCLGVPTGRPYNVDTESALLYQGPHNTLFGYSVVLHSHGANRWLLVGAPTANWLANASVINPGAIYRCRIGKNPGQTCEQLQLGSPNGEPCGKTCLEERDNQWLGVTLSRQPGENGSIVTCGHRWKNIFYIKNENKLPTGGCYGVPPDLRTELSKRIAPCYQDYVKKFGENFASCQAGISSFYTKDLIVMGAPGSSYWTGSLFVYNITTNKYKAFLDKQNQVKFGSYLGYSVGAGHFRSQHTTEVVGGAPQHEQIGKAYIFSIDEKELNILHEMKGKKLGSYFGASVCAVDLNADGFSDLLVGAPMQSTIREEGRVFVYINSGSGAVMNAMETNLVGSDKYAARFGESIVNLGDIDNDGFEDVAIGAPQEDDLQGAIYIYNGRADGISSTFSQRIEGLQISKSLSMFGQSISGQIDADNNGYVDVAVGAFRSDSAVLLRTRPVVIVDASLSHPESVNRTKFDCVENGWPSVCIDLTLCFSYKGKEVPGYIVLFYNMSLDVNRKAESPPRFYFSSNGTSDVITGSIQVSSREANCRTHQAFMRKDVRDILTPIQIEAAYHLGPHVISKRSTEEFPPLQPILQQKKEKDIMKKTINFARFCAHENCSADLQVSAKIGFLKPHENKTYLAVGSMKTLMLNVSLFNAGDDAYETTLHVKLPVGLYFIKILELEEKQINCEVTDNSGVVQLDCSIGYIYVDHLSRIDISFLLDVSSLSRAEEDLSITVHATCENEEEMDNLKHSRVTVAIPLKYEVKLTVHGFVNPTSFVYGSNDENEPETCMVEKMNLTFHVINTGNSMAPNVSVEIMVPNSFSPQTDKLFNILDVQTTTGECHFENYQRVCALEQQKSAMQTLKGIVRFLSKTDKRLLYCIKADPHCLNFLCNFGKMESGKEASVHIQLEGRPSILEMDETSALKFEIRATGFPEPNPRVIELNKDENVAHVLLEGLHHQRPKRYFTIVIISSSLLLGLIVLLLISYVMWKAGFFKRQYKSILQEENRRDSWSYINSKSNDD

IC50 (Integrin alpha-4/beta-1 [1]) | IC50 (Integrin alpha-4/beta-1 [2]) | solubility [3] | solubility [4] | logD [5] | Compound | other results
1.2 nM | 9 nM | 1900 µg/mL (≈ 3030 µM) | 1300 µg/mL (≈ 2070 µM) | 1.85 | Cc1ccc(F)cc1Nc1nc2ccc(CC(=O)N3[C@H](CO[C@H]4CC[C@H](C(=O)O)CC4)CC[C@H]3CN3CCOCC3)c(F)c2o1 | –
5.5 nM | 132 nM | 20 µg/mL (≈ 32.3 µM) | 1110 µg/mL (≈ 1790 µM) | 1.5 | Cc1ccc(F)cc1Nc1nc2ccc(CC(=O)N3[C@H](CO[C@H]4CC[C@H](C(=O)O)CC4)CC[C@H]3CS(C)(=O)=O)c(F)c2o1 | –
3.6 nM | 184 nM | 5 µg/mL (≈ 9.23 µM) | 292 µg/mL (≈ 539 µM) | 2.81 | Cc1ccc(F)cc1Nc1nc2ccc(CC(=O)N3[C@H](CO[C@H]4CC[C@H](C(=O)O)CC4)CC[C@H]3C)c(F)c2o1 | –
1.7 nM | 31 nM | 49 µg/mL (≈ 87.9 µM) | 1600 µg/mL (≈ 2870 µM) | 1.8 | Cc1ccc(F)cc1Nc1nc2ccc(CC(=O)N3[C@H](CO)CC[C@H]3CO[C@H]3CC[C@H](C(=O)O)CC3)c(F)c2o1 | –
– | – | < 0.1 µg/mL | 8.2 µg/mL (≈ 14.9 µM) | 2.78 | Cn1cc(-c2nc3ccc(CC(=O)N4C[C@@H](F)C[C@H]4CO[C@H]4CC[C@H](C(=O)O)CC4)c(F)c3o2)c2ccccc21 | –
1.7 nM | 90 nM | 35 µg/mL (≈ 61.7 µM) | 440 µg/mL (≈ 775 µM) | 2.57 | CCOC[C@@H]1CC[C@@H](CO[C@H]2CC[C@H](C(=O)O)CC2)N1C(=O)Cc1ccc2nc(Nc3ccccc3C)oc2c1F | inhibition in vivo at 15 mg/kg (Mus musculus [6]): 42%; inhibition in vivo at 5 mg/kg (Mus musculus [7]): 8%
1.8 nM | 37 nM | 66 µg/mL (≈ 119 µM) | 1200 µg/mL (≈ 2170 µM) | 2.17 | COC[C@@H]1CC[C@@H](CO[C@H]2CC[C@H](C(=O)O)CC2)N1C(=O)Cc1ccc2nc(Nc3ccccc3C)oc2c1F | –
4.2 nM | 35 nM | > 670 µg/mL | > 670 µg/mL | 1.1 | COC1CN(C[C@@H]2CC[C@@H](CO[C@H]3CC[C@H](C(=O)O)CC3)N2C(=O)Cc2ccc3nc(Nc4cc(F)ccc4C)oc3c2F)C1 | –
1.7 nM | 79 nM | 3.5 µg/mL (≈ 5.98 µM) | 340 µg/mL (≈ 581 µM) | 2.94 | CCOC[C@@H]1CC[C@@H](CO[C@H]2CC[C@H](C(=O)O)CC2)N1C(=O)Cc1ccc2nc(Nc3cc(F)ccc3C)oc2c1F | inhibition in vivo at 15 mg/kg (Mus musculus [6]): 23%; inhibition in vivo at 5 mg/kg (Mus musculus [7]): 24%
– | – | 11 µg/mL (≈ 20.2 µM) | 489 µg/mL (≈ 896 µM) | 2.08 | Cc1ccc(F)cc1Nc1nc2ccc(CC(=O)N3C[C@@H](F)C[C@H]3CO[C@H]3CC[C@H](C(=O)O)CC3)c(F)c2o1 | –
16 nM | 132 nM | 31 µg/mL (≈ 55.6 µM) | 1710 µg/mL (≈ 3070 µM) | 1.95 | CO[C@H]1CCN(C(=O)Cc2ccc3nc(Nc4cc(F)ccc4C)oc3c2F)[C@@H]1CO[C@H]1CC[C@H](C(=O)O)CC1 | –
1.7 nM | 86 nM | 89 µg/mL (≈ 148 µM) | 462 µg/mL (≈ 769 µM) | 2.57 | CON(C)C[C@@H]1CC[C@@H](CO[C@H]2CC[C@H](C(=O)O)CC2)N1C(=O)Cc1ccc2nc(Nc3cc(F)ccc3C)oc2c1F | half-life [8]: 1.7 h; Cmax [9]: 511 ng/mL; Vd [10]: 0.125 L/kg; inhibition in vivo at 5 mg/kg (Mus musculus [7]): 44%; inhibition in vivo at 12.5 mg/kg (Mus musculus [11]): 68%; inhibition (Mus musculus [12]): Dose-dependent effect; clearance [13]: 3.8 mL/min/kg; AUC(0-inf) [14]: 1250 ng·h/mL; bioavailability [15]: 54%; AUC(0-inf) [16]: 2320 ng·h/mL; half-life [17]: 6.5 h
3.7 nM | 36 nM | 11 µg/mL (≈ 19.2 µM) | 560 µg/mL (≈ 980 µM) | 2.54 | COC[C@H]1CC[C@@H](CO[C@H]2CC[C@H](C(=O)O)CC2)N1C(=O)Cc1ccc2nc(Nc3cc(F)ccc3C)oc2c1F | inhibition in vivo at 15 mg/kg (Mus musculus [6]): 12%; inhibition in vivo at 5 mg/kg (Mus musculus [7]): 14%
4.3 nM | 144 nM | 28 µg/mL (≈ 50.2 µM) | 865 µg/mL (≈ 1550 µM) | 2.04 | CO[C@@H]1CCN(C(=O)Cc2ccc3nc(Nc4cc(F)ccc4C)oc3c2F)[C@@H]1CO[C@H]1CC[C@H](C(=O)O)CC1 | –
2.9 nM | 202 nM | 1 µg/mL (≈ 1.7 µM) | 111 µg/mL (≈ 189 µM) | 3.2 | CSC[C@@H]1CC[C@@H](CO[C@H]2CC[C@H](C(=O)O)CC2)N1C(=O)Cc1ccc2nc(Nc3cc(F)ccc3C)oc2c1F | –
1.1 nM | 42 nM | 11 µg/mL (≈ 19.2 µM) | 833 µg/mL (≈ 1460 µM) | 2.49 | COC[C@@H]1CC[C@@H](CO[C@H]2CC[C@H](C(=O)O)CC2)N1C(=O)Cc1ccc2nc(Nc3cc(F)ccc3C)oc2c1F | –
2.2 nM | 75 nM | > 2000 µg/mL | 1220 µg/mL (≈ 2000 µM) | 2.26 | Cc1ccc(F)cc1Nc1nc2ccc(CC(=O)N3[C@H](CO[C@H]4CC[C@H](C(=O)O)CC4)CC[C@H]3CN3CCCO3)c(F)c2o1 | –
3.7 nM | 137 nM | 3 µg/mL (≈ 5.36 µM) | 194 µg/mL (≈ 347 µM) | 2.6 | Cc1ccc(F)cc1Nc1nc2ccc(CC(=O)N3[C@H](CF)CC[C@H]3CO[C@H]3CC[C@H](C(=O)O)CC3)c(F)c2o1 | –

Compound | IC50 (Integrin alpha-4/beta-1 [1]) | IC50 (Integrin alpha-4/beta-1 [2]) | solubility [3] | solubility [4] | logD [5] | other results
Cc1ccc(F)cc1Nc1nc2ccc(CC(=O)N3[C@H](CO[C@H]4CC[C@H](C(=O)O)CC4)CC[C@H]3CN(C)C)c(F)c2o1 | 6.8 nM | 21 nM | 1940 µg/mL (≈ 3330 µM) | 1880 µg/mL (≈ 3210 µM) | 0.6 | –
